# DENV2 CPE rescue = inhibitors of DENV2 cytopathic effect; 1.7% of 350,000 active; CPE inhibition, % at 9.99 µM; DENV2-infected cells, cytopathic effect rescue, plate reader; AID 651640; in the data active means CPE inhibition above about 20%, passing the limit was not always enough; inconclusive means no clear call, values can overlap the other calls; tested in BHK-21 cells;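 further: 0% = median of neutral control wells and 100% = median of positive control wells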
# FN deposition inh = fibronectin deposition inhibition. AH1F fibroblasts, Alexa488-fibronectin deposition fluorescence, overnight. inhibition, % at 12.6 µM. 0.086% of 350,000 active;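 active means mean inhibition across replicates of 30% or more, regardless of how many single replicates reach that level; inconclusive means mean under 30% yet at least half of replicates reach 30%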;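 further: positive control wells lacked labelled fibronectin entirely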
#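 Material: AH1F fibroblasts assembling fluorescent fibronectin matrix; amount: 10000 AH1F cells/well; medium: DMEM, 2% serum; reagent: Alexa488-fibronectin, 24 nM final in well; dosing: single compound dose, delivered by pin transfer; incubation: 1 h adhesion, overnight exposure; detection: fluorescence after three HBSS washes, excitation 485 nm, emission 525 nm; measure: fibronectin deposition inhibition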
# Casp6 inh = blocks human caspase-6 cleavage activity; P55212; purified caspase-6, Z-VEID-R110 cleavage fluorescence; inhibition, % at 12.5 µM; 0.53% of 350,000 active; AID 686996;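 active means mean inhibition across replicates at least about 35%, with every replicate also reaching that limit, limit read from the data; inconclusive means only one of the two criteria met; inactive means neither criterion met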;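 further: 0% = median of neutral control wells and 100% = no fluorescence left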
# Target sequence (P55212 24-179 limits assumed): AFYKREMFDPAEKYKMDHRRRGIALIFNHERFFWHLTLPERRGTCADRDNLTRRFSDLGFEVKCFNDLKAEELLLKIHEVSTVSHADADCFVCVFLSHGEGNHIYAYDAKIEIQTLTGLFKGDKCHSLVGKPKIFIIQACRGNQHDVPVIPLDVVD
# Target sequence (P55212 194-293 limits assumed): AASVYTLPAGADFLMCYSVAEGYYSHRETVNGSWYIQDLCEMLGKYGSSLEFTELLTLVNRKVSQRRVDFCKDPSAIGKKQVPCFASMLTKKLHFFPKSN
# Xi reactivation = activators of X-chromosome reactivation in mouse fibroblasts. XiGFP mouse fibroblasts, % GFP-positive cells imaging, 3 d; cells co-treated with 5-aza-dC sensitizer; scaled so ellipticine positive control = 100%. activation, % at 7.58 µM. 0.055% of 360,000 active. AID 743238;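 active means mean normalized replicate activation at least 10% and every replicate at or above 10%; inconclusive means only one of the two criteria met; inactive means mean below 10% and not all replicates reach 10%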;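 further: 0% = median of on-plate neutral control wells and 100% = ellipticine 6 µM median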
#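 Assay system – SV40-immortalized XiGFP fibroblast cells, line 68-5-11 · Buffer or medium – DMEM supplemented with 5-aza-dC as sensitizing agent · Dosing – one concentration, pinned · Benchmarks – positive control ellipticine, 6 µM final · Times – 3 days compound exposure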
# CaV13 FRET inh = Primary screen for inhibitors of IQ motif and Ca2+-dependent inactivation inhibitor domain binding in CACNA1D, Förster resonance energy transfer in living cells, … | inhibition, % at 12.3 µM | 0.098% of 340,000 active | AID 743397 | HEK cells, CFP/YFP FRET ICDI-IQ, plate reader, 10 min; percent FRET-ratio fall versus neutral wells;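 active means mean replicate inhibition of at least 30% and at least 1% of replicates passing that level; inconclusive means only one of the two criteria is met; inactive means neither criterion is met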;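 further: 0% = median of the neutral control wells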
# * marks the source's active call; other numbers are inactive results; ? = inconclusive; · = no result shown; ! = a repeat was not active. The list is not random: actives were taken first. Their share in the collection is about 2%.
SMILES,DENV2 CPE rescue,FN deposition inh,Casp6 inh,Xi reactivation,CaV13 FRET inh
CCOc1cccc(C=NNc2ccc(S(=O)(=O)Nc3ccccc3C(=O)O)cc2[N+](=O)[O-])c1O,2,6,7,0,-7
CC(=O)Nc1ccc2c(O)cc(S(=O)(=O)O)cc2c1,3,3,35,0,-7
C[C@@]12C(=O)N(c3ccc(F)cc3)C(=O)N1[C@@H]1c3ccccc3OC[C@@H]1[C@H]2c1ccccc1,21*,-7,1,0,-4
C[C@H](CO)N1C[C@H](C)[C@H](CN(C)Cc2ccc(-c3ccccc3)cc2)Oc2c(NC(=O)NC3CCCCC3)cccc2C1=O,-2,-16,-3,-1,·
N#CCSc1ccccc1NC(=O)CN1C(=O)C(=O)N(Cc2ccccc2)C1=O,41*,-5,1,0,-5
CCn1cc(C(=O)O)c(=O)c2cc(F)c(N3CCN(C)CC3)cc21,28*,·,1,·,·
C[C@@H]1CN(C)C(=O)Cc2cc(N)ccc2O[C@@H]1CN(C)S(C)(=O)=O,·,-1,·,0,·
O=C(C[C@@H]1C=C[C@@H](NC(=O)c2ccncc2)[C@H](CO)O1)Nc1ccccc1,35*,-1,1,0,·
COc1ccc(CC(=O)OCC(=O)c2ccc(OC)c(OC)c2)cc1,30*,-6,4,0,-7
Cc1ccc(NC(=O)CCC(=O)NNC(=O)COc2ccccc2)c(C)c1,0,0,41*,0,-3
Cn1c(N)c(N=O)c(=O)n(C)c1=S,7,9,60*,0,-16
COc1cccc(-c2ccc([C@H]3[C@H]4CN(S(=O)(=O)c5cn(C)cn5)CCCCN4[C@H]3CO)cc2)c1,-2,·,1,0,·
CCCN(C)C[C@H]1Oc2cc(C#Cc3ccccn3)ccc2S(=O)(=O)N([C@H](C)CO)C[C@H]1C,2,-3,-11,1,·
CCOc1ccc(C(=O)NN2CCOCC2)cc1,154*,-2,3,0,-2
Cc1c(C#N)c(O)[nH]c(=O)c1N=Nc1ccc(S(N)(=O)=O)cc1,0,-2,44*,0,-20
COc1ccc2c3c(n(C)c2c1)[C@H](CO)N(S(C)(=O)=O)CC31CCN(Cc2nccs2)CC1,24*,-1,-1,0,·
C[C@H]1CN([C@@H](C)CO)C(=O)c2cc(NC(=O)C3CCCCC3)ccc2O[C@@H]1CN(C)Cc1ccc(C(F)(F)F)cc1,-14,·,-1,0,·
COc1ccccc1N1C(=O)Cc2ccccc2C1=O,-2,1,49*,0,-4
C[C@@H]1CCCCO[C@@H](CN(C)C(=O)c2ccccc2)[C@H](C)CN([C@@H](C)CO)C(=O)c2cc(NC(=O)Nc3ccc(F)cc3)ccc2O1,9,·,0,2,·
Cc1ccc(S(=O)(=O)N(C)C[C@H]2OCCCC[C@@H](C)Oc3ccc(NS(=O)(=O)c4c(C)noc4C)cc3C(=O)N([C@@H](C)CO)C[C@@H]2C)cc1,29*,6,2,0,·
COc1ccc2c3c(n(C)c2c1)[C@H](CO)N(S(C)(=O)=O)CC31CCN(C(=O)C2CC2)CC1,31*,·,-1,0,·
O=S(=O)(c1ccc(=S)[nH]c1)N1CCN(Cc2ccccc2)CC1,25*,0,-4,0,-6
O=C(C[C@@H]1C=C[C@@H](NC(=O)c2ccccn2)[C@H](CO)O1)NCc1cccc(F)c1,36*,-11,0,0,·
O=C(O)c1cc2ccc(O)cc2oc1=O,12,-8,7,0,14
CO[C@@H]1CN(C)C(=O)c2ccc(NS(C)(=O)=O)cc2OC[C@H](C)N(Cc2cncnc2)C[C@@H]1C,-4,11,2,0,·
SMILES,DENV2 CPE rescue,FN deposition inh,Casp6 inh,Xi reactivation,CaV13 FRET inh
C[C@@H]1CN([C@H](C)CO)C(=O)c2cccc(NC(=O)Nc3ccc4c(c3)OCO4)c2O[C@@H]1CN(C)Cc1ccc(-c2ccccc2)cc1,-1,19,0,-1,·
C[C@@H]1CCCCO[C@H](CN(C)S(=O)(=O)c2cccs2)[C@H](C)CN([C@@H](C)CO)C(=O)c2cc(NC(=O)c3ccccc3)ccc2O1,3,·,·,0,·
Cc1noc(C)c1NC(=O)Nc1cccc2c1O[C@H](CN(C)Cc1ccc(C(=O)Nc3ccccc3N)cc1)[C@@H](C)CN([C@@H](C)CO)C2=O,1,-1,1,0,·
COc1ccc(NC(=O)Nc2cccc3c2O[C@@H](CN(C)C(=O)Nc2ccccc2)[C@H](C)CN([C@H](C)CO)C3=O)cc1,36*,·,1,-1,·
C=CCN1C(=O)N/C(=C/c2ccccc2OCC(=O)Nc2ccc(F)cc2)C1=O,22*,2,-1,0,-15
COc1cccc(NC(=O)N2CC[C@@H]3[C@H]2c2cc(-c4cccc(OC)c4)ccc2N(C)[C@H]3CO)c1,68*,-12,1,0,·
Cc1ccc(S(=O)(=O)N(CC(=O)O)Cc2ccco2)cc1,28*,6,63*,1,0
COc1ccc(NC(=O)N(C)C[C@@H]2Oc3c(NC(=O)Nc4ccc5c(c4)OCO5)cccc3C(=O)N([C@@H](C)CO)C[C@@H]2C)cc1,7,·,-2,0,·
C[C@H]1CN([C@@H](C)CO)C(=O)c2cc(NC(=O)c3ccncc3)ccc2O[C@H]1CN(C)Cc1ccc(C(=O)O)cc1,42*!,-1,-4,0,-10
CCCNC(=O)C(Cc1ccc(F)cc1)NC(=O)c1ccc(C#N)cc1 (stereo not drawn),-5,-2,-3,0,-4
O=C(O)C[C@H]1C[C@@H]2c3cc(NC(=O)Nc4ccc(F)cc4)ccc3O[C@@H]2[C@H](CO)O1,0,-14,1,0,·
COc1ccc(S(=O)(=O)N2CCOCC2)cc1C(=O)NCC(c1ccccc1)c1ccccc1,?,-7,50*,0,-2
C[C@@H]1CN([C@@H](C)CO)C(=O)c2cc(NC(=O)Nc3ccc4c(c3)OCO4)ccc2O[C@H]1CN(C)C(=O)Nc1ccccc1,1,·,·,-1,·
COc1ccc(S(=O)(=O)N2CCCCN3[C@H](CO)[C@@H](c4ccc(C#CC5CC5)cc4)[C@@H]3C2)cc1,8,·,1,0,·
C[C@@H]1CCCCO[C@@H](CN(C)C(=O)Nc2ccc(C(F)(F)F)cc2)[C@H](C)CN([C@H](C)CO)C(=O)c2cc(NC(=O)Cc3ccccc3)ccc2O1,91*,·,·,0,·
Cc1cc2oc(=O)cc(CN3CCCC3)c2cc1Cl,1,-7,1,·,·
CO[C@H]1CN(C)C(=O)c2cc(NC(=O)NC3CCCC3)ccc2OC[C@H](C)NC[C@@H]1C,·,-11,·,0,·
COc1ccccc1NC(=O)C(C)OC(=O)C1CCN(S(=O)(=O)c2ccccc2C(F)(F)F)CC1 (stereo not drawn),54*,-2,-4,0,-18

# Screening data (PubChem)
